ChEMBL document CHEMBL4229344 (Eur J Med Chem, 2018)
Calls of active or inactive are those of the source. No cut-off for these calls is given here.

Columns and labels:
[1] = target: Vascular endothelial growth factor receptor 3 (Homo sapiens) (UniProt P35916); test: Binding affinity to wild-type human partial length FLT4 (E821 to E1196 residues) expressed in bacterial expression system assessed as residual binding level at 1 uM by Kinomescan method relative to control
[2] = target: Tyrosine-protein kinase BTK (Homo sapiens) (UniProt Q06187); test: Binding affinity to wild-type human full length BTK (M1 to S659 residues) expressed in mammalian expression system assessed as residual binding level at 1 uM by Kinomescan method relative to control
In short: (§1)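 Single-concentration (1 μM) competition-binding screen run by KINOMEscan against a panel of 468 purified kinases and mutants. The read-out is the relative binding activity of the test compound to each kinase.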

[3] = target: BMP-2-inducible protein kinase (Homo sapiens) (UniProt Q9NSY1); test: Binding affinity to wild-type human partial length BIKE (S34 to N329 residues) expressed in bacterial expression system assessed as residual binding level at 1 uM by Kinomescan method relative to control
In short: (§2)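 Single-concentration KINOMEscan (DiscoverX) binding screen at 1 μM against a panel of 468 purified kinases and mutants. The read-out is binding relative to control.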

[4] = target: Mitogen-activated protein kinase kinase kinase 7 (Homo sapiens) (UniProt O43318); test: Binding affinity to wild-type human partial length TAK1 (M1 to Q303 residues) expressed in mammalian expression system assessed as residual binding level at 1 uM by Kinomescan method relative to control
In short: (§3)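 KINOMEscan competition binding against a panel of 468 purified kinases/mutants, compound tested at 1 μM; readout is relative binding activity versus control.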

[5] = target: Mitogen-activated protein kinase 13 (Homo sapiens) (UniProt O15264); test: Binding affinity to wild-type human full length p38-delta (M1 to L365 residues) expressed in bacterial expression system assessed as residual binding level at 1 uM by Kinomescan method relative to control
In short: (§4)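 KINOMEscan competition binding against 468 purified kinases/mutants, test compound at 1 µM; residual binding relative to control.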

[6] = target: cAMP-dependent protein kinase catalytic subunit PRKX (Homo sapiens) (UniProt P51817); test: Binding affinity to wild-type human partial length PRKX (M1 to F358 residues) expressed in bacterial expression system assessed as residual binding level at 1 uM by Kinomescan method relative to control; in short: as §3
[7] = target: Mitogen-activated protein kinase kinase kinase 13 (Homo sapiens) (UniProt O43283); test: Binding affinity to wild-type human full length LZK (M1 to W966 residues) expressed in mammalian expression system assessed as residual binding level at 1 uM by Kinomescan method relative to control; in short: as §1
[8] = target: Testis-specific serine/threonine-protein kinase 1 (Homo sapiens) (UniProt Q9BXA7); test: Binding affinity to wild-type human full length TSSK1B (M1 to Q367 residues) expressed in bacterial expression system assessed as residual binding level at 1 uM by Kinomescan method relative to control; in short: as §2
[9] = target: Serine/threonine-protein kinase Sgk2 (Homo sapiens) (UniProt Q9HBY8); test: Binding affinity to wild-type human partial length SGK2 (L54 to C427 residues) expressed in mammalian expression system assessed as residual binding level at 1 uM by Kinomescan method relative to control
NCI-H1703 [10] = test: Induction of apoptosis in human NCI-H1703 cells assessed as cleaved caspase3 expression level at 0.3 to 10 uM after 72 hrs by Western blot analysis; type: functional, cell-based
In short: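 Cells exposed to compound or DMSO for the stated periods, then lysed and immunoblotted for PARP and caspase-3 cleavage, with β-actin as loading control. NCI-H1703 stimulation used PDGF AA at 100 ng/mL.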

[11] = target: Phosphorylase b kinase gamma catalytic chain, skeletal muscle/heart isoform (Homo sapiens) (UniProt Q16816); test: Binding affinity to wild-type human full length PHKG1 (M1 to Y387 residues) expressed in bacterial expression system assessed as residual binding level at 1 uM by Kinomescan method relative to control; in short: as §4
[12] = target: Serine/threonine-protein kinase Sgk3 (Homo sapiens) (UniProt Q96BR1); test: Binding affinity to wild-type human partial length SGK3 (M119 to L496 residues) expressed in mammalian expression system assessed as residual binding level at 1 uM by Kinomescan method relative to control; in short: as §3
[13] = system: Tyrosine-protein kinase ABL1 (Homo sapiens), P00519 [Q252H]; test: Binding affinity to human phosphorylated ABL1 Q252H mutant expressed in mammalian expression system assessed as residual binding level at 1 uM by Kinomescan method relative to control; in short: as §1
[14] = target: Serine/threonine-protein kinase Nek2 (Homo sapiens) (UniProt P51955); test: Binding affinity to wild-type human partial length NEK2 (M1 to K309 residues) expressed in bacterial expression system assessed as residual binding level at 1 uM by Kinomescan method relative to control; in short: as §3
[15] = target: Rho-associated protein kinase 2 (Homo sapiens) (UniProt O75116); test: Binding affinity to wild-type human partial length ROCK2 (M1 to T431 residues) expressed in mammalian expression system assessed as residual binding level at 1 uM by Kinomescan method relative to control
[16] = system: Epidermal growth factor receptor (Homo sapiens), P00533 [L861Q]; test: Binding affinity to human partial length EGFR L861Q mutant (R669 to V1011 residues) expressed in bacterial expression system assessed as residual binding level at 1 uM by Kinomescan method relative to control
In short: (§5)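 Kinome-wide single-concentration binding screen (KINOMEscan) at 1 μM against a panel of 468 purified kinases and mutants. Read-out is relative binding of each kinase compared with control. Selectivity across the panel was summarised as an S(10) score.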

[17] = Apparent clearance in Sprague-Dawley rat at 10 mg/kg, po; type: ADME, organism-based; settings: in vivo, read-out: CL(app) (converted)
[18] = target: Epidermal growth factor receptor (Homo sapiens) (UniProt P00533); test: Binding affinity to human partial length EGFR E746-A750del mutant expressed in bacterial expression system assessed as residual binding level at 1 uM by Kinomescan method relative to control; in short: as §5
[19] = target: Serine/threonine-protein kinase MAK (Homo sapiens) (UniProt P20794); test: Binding affinity to wild-type human partial length MAK (M1 to P314 residues) expressed in bacterial expression system assessed as residual binding level at 1 uM by Kinomescan method relative to control
In short: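 Kinome-wide competition binding screen against a panel of 468 purified kinases/mutants, with the test compound at a single concentration of 1 μM. Read-out is the relative binding activity of each kinase in the presence of compound.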

[20] = target: Serine/threonine-protein kinase ULK3 (Homo sapiens) (UniProt Q6PHR2); test: Binding affinity to wild-type human partial length ULK3 (M1 to Q290 residues) expressed in mammalian expression system assessed as residual binding level at 1 uM by Kinomescan method relative to control
NCI-H1703 [21] = test: Cell cycle arrest in human NCI-H1703 cells assessed as accumulation at G0/G1 phase after 72 hrs by propidium iodide/RNase staining-based flow cytometric analysis; type: functional
In short: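 Cells treated with compound or DMSO for the stated periods, fixed overnight in 70% cold ethanol at −20 °C, stained with PI/RNase buffer, then analysed by flow cytometry for cell-cycle distribution. For NCI-H1703 stimulation, PDGF AA was used at 100 ng/mL.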

Chain of Mitogen-activated protein kinase kinase kinase 13 (Homo sapiens) (O43283 whole entry, the tested form may be a part): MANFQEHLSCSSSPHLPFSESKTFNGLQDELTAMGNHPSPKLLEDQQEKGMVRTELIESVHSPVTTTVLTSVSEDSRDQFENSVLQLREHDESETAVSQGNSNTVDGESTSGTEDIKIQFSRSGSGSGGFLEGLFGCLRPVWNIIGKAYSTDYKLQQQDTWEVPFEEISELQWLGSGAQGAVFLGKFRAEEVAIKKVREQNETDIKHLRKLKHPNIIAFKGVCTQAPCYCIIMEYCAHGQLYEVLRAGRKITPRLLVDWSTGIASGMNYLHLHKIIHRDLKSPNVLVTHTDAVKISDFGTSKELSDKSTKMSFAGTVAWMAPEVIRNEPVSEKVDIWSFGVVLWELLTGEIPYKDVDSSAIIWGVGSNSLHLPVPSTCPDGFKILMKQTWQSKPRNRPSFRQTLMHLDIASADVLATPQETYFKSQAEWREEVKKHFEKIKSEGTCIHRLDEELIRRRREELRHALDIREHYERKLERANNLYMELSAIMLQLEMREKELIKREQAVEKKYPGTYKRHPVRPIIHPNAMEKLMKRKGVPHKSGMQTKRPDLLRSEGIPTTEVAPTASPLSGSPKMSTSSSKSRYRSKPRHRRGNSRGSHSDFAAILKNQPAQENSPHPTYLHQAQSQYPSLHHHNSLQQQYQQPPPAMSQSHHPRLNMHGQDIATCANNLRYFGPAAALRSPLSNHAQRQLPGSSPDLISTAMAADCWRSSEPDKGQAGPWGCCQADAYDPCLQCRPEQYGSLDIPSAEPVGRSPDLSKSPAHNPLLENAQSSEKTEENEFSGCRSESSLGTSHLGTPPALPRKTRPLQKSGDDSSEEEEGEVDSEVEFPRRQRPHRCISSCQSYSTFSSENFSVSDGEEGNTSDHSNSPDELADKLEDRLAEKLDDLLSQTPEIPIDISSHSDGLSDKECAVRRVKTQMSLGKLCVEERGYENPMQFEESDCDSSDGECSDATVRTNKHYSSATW
Chain of Testis-specific serine/threonine-protein kinase 1 (Homo sapiens) (Q9BXA7 whole entry, the tested form may be a part): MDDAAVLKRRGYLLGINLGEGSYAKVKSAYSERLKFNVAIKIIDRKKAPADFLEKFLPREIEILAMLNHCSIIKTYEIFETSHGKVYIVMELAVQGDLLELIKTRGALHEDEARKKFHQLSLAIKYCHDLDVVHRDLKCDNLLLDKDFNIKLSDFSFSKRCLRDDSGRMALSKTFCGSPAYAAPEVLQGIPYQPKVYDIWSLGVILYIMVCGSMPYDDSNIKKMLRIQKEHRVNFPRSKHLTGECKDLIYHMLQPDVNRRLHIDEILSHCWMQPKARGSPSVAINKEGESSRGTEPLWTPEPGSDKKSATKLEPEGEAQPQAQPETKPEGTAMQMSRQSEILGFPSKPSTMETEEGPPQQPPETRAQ
Chain of Vascular endothelial growth factor receptor 3 (Homo sapiens) (P35916 whole entry, the tested form may be a part): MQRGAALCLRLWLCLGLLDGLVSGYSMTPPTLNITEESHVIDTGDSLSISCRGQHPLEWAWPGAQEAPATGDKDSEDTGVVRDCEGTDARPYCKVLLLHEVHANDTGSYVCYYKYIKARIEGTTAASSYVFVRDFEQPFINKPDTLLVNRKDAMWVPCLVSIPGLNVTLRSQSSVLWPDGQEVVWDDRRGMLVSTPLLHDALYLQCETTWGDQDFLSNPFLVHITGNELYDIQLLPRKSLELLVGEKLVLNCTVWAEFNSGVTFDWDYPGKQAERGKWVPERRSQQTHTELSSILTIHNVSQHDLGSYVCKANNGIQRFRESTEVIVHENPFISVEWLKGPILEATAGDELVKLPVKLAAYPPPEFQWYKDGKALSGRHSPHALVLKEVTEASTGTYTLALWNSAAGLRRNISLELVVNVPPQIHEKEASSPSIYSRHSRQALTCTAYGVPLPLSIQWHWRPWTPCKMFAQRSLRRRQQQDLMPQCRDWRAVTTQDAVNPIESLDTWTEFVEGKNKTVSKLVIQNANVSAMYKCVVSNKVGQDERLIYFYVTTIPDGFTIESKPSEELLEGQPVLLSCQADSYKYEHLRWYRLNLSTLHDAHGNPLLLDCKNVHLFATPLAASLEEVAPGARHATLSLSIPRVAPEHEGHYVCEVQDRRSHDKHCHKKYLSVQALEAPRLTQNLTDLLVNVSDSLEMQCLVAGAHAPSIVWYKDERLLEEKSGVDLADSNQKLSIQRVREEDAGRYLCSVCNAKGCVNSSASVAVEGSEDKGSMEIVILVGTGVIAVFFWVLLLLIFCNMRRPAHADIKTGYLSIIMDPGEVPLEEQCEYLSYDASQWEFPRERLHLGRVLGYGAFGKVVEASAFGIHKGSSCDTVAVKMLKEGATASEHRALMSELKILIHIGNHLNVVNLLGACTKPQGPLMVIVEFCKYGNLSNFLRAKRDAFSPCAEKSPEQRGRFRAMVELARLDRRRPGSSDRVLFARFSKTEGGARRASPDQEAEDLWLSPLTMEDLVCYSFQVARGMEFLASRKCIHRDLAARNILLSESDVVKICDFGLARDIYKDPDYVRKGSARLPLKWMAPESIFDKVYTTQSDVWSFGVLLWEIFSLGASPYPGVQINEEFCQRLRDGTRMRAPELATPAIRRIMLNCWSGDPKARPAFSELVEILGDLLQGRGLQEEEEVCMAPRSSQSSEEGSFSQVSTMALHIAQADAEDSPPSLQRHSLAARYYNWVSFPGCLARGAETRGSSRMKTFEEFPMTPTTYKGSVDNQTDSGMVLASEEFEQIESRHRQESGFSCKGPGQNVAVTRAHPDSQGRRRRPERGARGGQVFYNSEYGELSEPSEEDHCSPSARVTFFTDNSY
Chain of Mitogen-activated protein kinase kinase kinase 7 (Homo sapiens) (O43318 whole entry, the tested form may be a part): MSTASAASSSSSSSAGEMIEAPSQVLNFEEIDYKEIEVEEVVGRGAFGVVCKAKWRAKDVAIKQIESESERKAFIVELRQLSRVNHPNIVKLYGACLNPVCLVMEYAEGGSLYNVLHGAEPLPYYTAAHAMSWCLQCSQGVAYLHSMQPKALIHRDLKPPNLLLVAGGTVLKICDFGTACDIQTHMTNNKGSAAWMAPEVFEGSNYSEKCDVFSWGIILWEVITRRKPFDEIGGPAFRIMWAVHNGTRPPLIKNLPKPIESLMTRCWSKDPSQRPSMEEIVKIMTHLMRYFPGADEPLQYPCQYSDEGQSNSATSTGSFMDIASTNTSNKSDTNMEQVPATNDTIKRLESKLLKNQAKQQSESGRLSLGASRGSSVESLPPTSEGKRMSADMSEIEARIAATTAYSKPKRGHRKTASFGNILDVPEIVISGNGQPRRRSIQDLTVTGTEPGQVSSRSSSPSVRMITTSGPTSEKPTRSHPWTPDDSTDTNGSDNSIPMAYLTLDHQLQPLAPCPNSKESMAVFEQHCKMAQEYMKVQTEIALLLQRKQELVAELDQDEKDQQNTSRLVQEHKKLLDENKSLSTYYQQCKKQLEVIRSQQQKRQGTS
Chain of BMP-2-inducible protein kinase (Homo sapiens) (Q9NSY1 whole entry, looked up, the tested form may be a part): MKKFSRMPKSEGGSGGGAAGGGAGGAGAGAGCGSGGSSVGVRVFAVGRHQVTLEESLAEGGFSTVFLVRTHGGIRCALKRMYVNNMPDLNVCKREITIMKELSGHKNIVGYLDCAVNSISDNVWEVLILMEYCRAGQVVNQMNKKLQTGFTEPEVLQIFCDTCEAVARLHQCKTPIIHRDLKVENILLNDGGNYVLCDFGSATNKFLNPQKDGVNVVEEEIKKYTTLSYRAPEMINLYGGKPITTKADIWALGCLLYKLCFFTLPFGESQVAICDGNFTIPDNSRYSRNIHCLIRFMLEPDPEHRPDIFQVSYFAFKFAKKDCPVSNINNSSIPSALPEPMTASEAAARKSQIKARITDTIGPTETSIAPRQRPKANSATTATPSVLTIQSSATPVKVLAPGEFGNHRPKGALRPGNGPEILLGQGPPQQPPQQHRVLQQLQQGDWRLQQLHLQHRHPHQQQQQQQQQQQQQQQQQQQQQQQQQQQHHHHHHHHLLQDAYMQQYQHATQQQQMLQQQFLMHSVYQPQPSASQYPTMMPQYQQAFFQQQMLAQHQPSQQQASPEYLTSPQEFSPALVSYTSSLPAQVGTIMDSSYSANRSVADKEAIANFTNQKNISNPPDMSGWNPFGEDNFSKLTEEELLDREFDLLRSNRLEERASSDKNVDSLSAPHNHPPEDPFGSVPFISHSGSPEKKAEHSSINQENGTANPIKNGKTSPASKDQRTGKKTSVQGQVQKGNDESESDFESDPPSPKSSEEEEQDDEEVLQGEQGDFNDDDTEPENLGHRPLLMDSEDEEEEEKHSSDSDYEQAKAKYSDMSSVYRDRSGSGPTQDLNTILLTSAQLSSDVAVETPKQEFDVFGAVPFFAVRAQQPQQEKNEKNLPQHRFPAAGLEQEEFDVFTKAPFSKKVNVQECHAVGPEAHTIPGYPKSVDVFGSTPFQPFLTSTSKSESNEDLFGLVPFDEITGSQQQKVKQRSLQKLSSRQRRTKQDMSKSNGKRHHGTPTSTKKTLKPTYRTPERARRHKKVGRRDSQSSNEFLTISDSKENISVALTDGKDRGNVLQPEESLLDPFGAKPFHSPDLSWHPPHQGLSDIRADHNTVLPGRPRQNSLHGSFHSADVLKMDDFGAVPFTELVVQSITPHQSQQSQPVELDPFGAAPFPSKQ
Chain of Serine/threonine-protein kinase MAK (Homo sapiens) (P20794 whole entry, the tested form may be a part): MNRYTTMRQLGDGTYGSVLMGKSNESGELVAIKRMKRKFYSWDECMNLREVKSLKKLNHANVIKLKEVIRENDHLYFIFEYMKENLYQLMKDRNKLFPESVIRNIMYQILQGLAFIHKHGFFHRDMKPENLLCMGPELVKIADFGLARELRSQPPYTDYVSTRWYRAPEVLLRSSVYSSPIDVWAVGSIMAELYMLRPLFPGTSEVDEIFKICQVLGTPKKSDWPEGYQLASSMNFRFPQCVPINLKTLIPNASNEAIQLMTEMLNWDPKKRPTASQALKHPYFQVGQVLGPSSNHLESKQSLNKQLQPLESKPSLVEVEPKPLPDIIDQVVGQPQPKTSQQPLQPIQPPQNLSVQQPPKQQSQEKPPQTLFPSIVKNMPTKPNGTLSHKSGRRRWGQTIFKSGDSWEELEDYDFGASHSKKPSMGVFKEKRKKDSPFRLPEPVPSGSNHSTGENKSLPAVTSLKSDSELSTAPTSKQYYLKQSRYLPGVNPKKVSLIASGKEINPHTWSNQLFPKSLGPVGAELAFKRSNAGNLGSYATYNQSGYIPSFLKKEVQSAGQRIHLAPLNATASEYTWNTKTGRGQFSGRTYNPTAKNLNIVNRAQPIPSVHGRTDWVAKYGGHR

Cc1ccc(NC(=O)c2ccc(CN(CCN(C)C)C(=O)c3cccnc3)cc2)cc1Nc1nccc(-c2cccnc2)n1
Activity [1]: 100%
Activity [2]: 100%
Activity [3]: 99%
Activity [4]: 92%
Activity [5]: 79%
Activity [6]: 92%
Activity [7]: 100%
Activity [8]: 99%
Activity [9]: 100%
Activity (NCI-H1703 [10]): inactive
Activity [11]: 94%
Activity [12]: 92%
Activity [13]: 100%
Activity [14]: 91%
Activity [15]: 100%
Activity [16]: 99%
CL/F [17]: 1450 mL/min/kg
Activity [18]: 100%
Activity [19]: 92%
Activity [20]: 85%
Activity (NCI-H1703 [21]): Dose-dependent effect
